Assays:
[1] = tested on: Plasmodium berghei; experiment: Antimalarial activity against Plasmodium berghei infected in Swiss Webster mouse assessed as mouse survival rate at 100 mg/kg administered once daily via oral gavage for 4 consecutive days beginning 1 hr after infection measured on day 4 post infection relative to control; format: functional
How it was run: (§1)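 Mice given an intraperitoneal injection of P. berghei-infected erythrocytes taken from a previously infected animal. Oral dosing once daily for 4 consecutive days, starting 1 h after infection. Vehicle: polyethylene glycol 300/propylene glycol/water (weight ratio 55/25/20). Percent survival recorded daily from day 4 to day 20. Chloroquine 30 mg/kg and vehicle-only groups served as controls.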

[2] = tested on: Plasmodium berghei; experiment: Antimalarial activity against Plasmodium berghei infected in Swiss Webster mouse assessed as mouse survival rate at 3 mg/kg administered once daily via oral gavage for 4 consecutive days beginning 1 hr after infection measured on day 7 post infection relative to control; format: functional
How it was run: (§2)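 P. berghei-infected erythrocytes taken from a previously infected mouse were injected intraperitoneally. Oral dosing, once daily for 4 consecutive days, began 1 h after infection, in polyethylene glycol 300/propylene glycol/water (55/25/20 by weight). Chloroquine at 30 mg/kg was the positive control, with a vehicle-only group. Percent survival was recorded daily from day 4 to day 20.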

[3] = tested on: Plasmodium berghei; experiment: Antimalarial activity against Plasmodium berghei infected in Swiss Webster mouse assessed as mouse survival rate at 100 mg/kg administered once daily via oral gavage for 4 consecutive days beginning 1 hr after infection measured on day 14 post infection relative to control; format: functional; how it was run: as §1
[4] = tested on: Plasmodium berghei; experiment: Antimalarial activity against Plasmodium berghei infected in Swiss Webster mouse assessed as mouse survival rate at 100 mg/kg administered once daily via oral gavage for 4 consecutive days beginning 1 hr after infection measured on day 13 post infection relative to control; format: functional; how it was run: as §1
[5] = tested on: Plasmodium berghei; experiment: Antimalarial activity against Plasmodium berghei infected in Swiss Webster mouse assessed as mouse survival rate at 100 mg/kg administered once daily via oral gavage for 4 consecutive days beginning 1 hr after infection measured on day 8 post infection relative to control; format: functional; how it was run: as §1
[6] = tested on: Plasmodium berghei; experiment: Antimalarial activity against Plasmodium berghei infected in Swiss Webster mouse assessed as mouse survival rate at 100 mg/kg administered once daily via oral gavage for 4 consecutive days beginning 1 hr after infection measured on day 10 post infection relative to control; format: functional; how it was run: as §1
[7] = tested on: Plasmodium berghei; experiment: Antimalarial activity against Plasmodium berghei infected in Swiss Webster mouse assessed as mouse survival rate at 1 mg/kg administered once daily via oral gavage for 4 consecutive days beginning 1 hr after infection measured on day 7 post infection relative to control; format: functional; how it was run: as §1
[8] = tested on: Plasmodium berghei; experiment: Antimalarial activity against Plasmodium berghei infected in Swiss Webster mouse assessed as mouse survival rate at 100 mg/kg administered once daily via oral gavage for 4 consecutive days beginning 1 hr after infection measured on day 7 post infection relative to control; format: functional; how it was run: as §1
[9] = tested on: Plasmodium berghei; experiment: Antimalarial activity against Plasmodium berghei infected in Swiss Webster mouse assessed as mouse survival rate at 1 mg/kg administered once daily via oral gavage for 4 consecutive days beginning 1 hr after infection measured on day 6 post infection relative to control; format: functional; how it was run: as §1
[10] = tested on: Plasmodium berghei; experiment: Antimalarial activity against Plasmodium berghei infected in Swiss Webster mouse assessed as mouse survival rate at 33 mg/kg administered once daily via oral gavage for 4 consecutive days beginning 1 hr after infection measured on day 7 post infection relative to control; format: functional; how it was run: as §2
[11] = tested on: Plasmodium berghei; experiment: Antimalarial activity against Plasmodium berghei infected in Swiss Webster mouse assessed as mouse survival rate at 100 mg/kg administered once daily via oral gavage for 4 consecutive days beginning 1 hr after infection measured on day 12 post infection relative to control; format: functional; how it was run: as §1
[12] = tested on: Plasmodium berghei; experiment: Antimalarial activity against Plasmodium berghei infected in Swiss Webster mouse assessed as mouse survival rate at 100 mg/kg administered once daily via oral gavage for 4 consecutive days beginning 1 hr after infection measured on day 9 post infection relative to control; format: functional; how it was run: as §1
[13] = tested on: Plasmodium berghei; experiment: Antimalarial activity against Plasmodium berghei infected in Swiss Webster mouse assessed as mouse survival rate at 11 mg/kg administered once daily via oral gavage for 4 consecutive days beginning 1 hr after infection measured on day 6 post infection relative to control; format: functional; how it was run: as §2
[14] = tested on: Plasmodium berghei; experiment: Antimalarial activity against Plasmodium berghei infected in Swiss Webster mouse assessed as mouse survival rate at 3 mg/kg administered once daily via oral gavage for 4 consecutive days beginning 1 hr after infection measured on day 5 post infection relative to control; format: functional; how it was run: as §2
[15] = tested on: Plasmodium berghei; experiment: Antimalarial activity against Plasmodium berghei infected in Swiss Webster mouse assessed as mouse survival rate at 3 mg/kg administered once daily via oral gavage for 4 consecutive days beginning 1 hr after infection measured on day 4 post infection relative to control; format: functional; how it was run: as §2
[16] = tested on: Plasmodium berghei; experiment: Antimalarial activity against Plasmodium berghei infected in Swiss Webster mouse assessed as mouse survival rate administered once daily via oral gavage for 4 consecutive days beginning 1 hr after infection measured on day 4 post infection; format: functional; how it was run: as §1
[17] = tested on: Plasmodium falciparum; experiment: Antimalarial activity against chloroquine-sensitive Plasmodium falciparum 3D7 infected in human erythrocytes assessed as reduction in [3H]-hypoxanthine incorporation preincubated for 24 hrs followed by [3H]-hypoxanthine addition measured after 24 hrs by scintillation counting method; format: functional, cell-based
How it was run: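 P. falciparum 3D7 cultures were exposed to the compound for 48 h, with atovaquone as the reference control. IC50 was taken from three replicates.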

[18] = tested on: Plasmodium berghei; experiment: Antimalarial activity against Plasmodium berghei infected in Swiss Webster mouse assessed as mouse survival rate at 33 mg/kg administered once daily via oral gavage for 4 consecutive days beginning 1 hr after infection measured on day 9 post infection relative to control; format: functional; how it was run: as §2
[19] = tested on: Plasmodium berghei; experiment: Antimalarial activity against Plasmodium berghei infected in Swiss Webster mouse assessed as mouse survival rate at 1 mg/kg administered once daily via oral gavage for 4 consecutive days beginning 1 hr after infection measured on day 5 post infection relative to control; format: functional; how it was run: as §1
[20] = tested on: Plasmodium berghei; experiment: Antimalarial activity against Plasmodium berghei infected in Swiss Webster mouse assessed as mouse survival rate at 1 mg/kg administered once daily via oral gavage for 4 consecutive days beginning 1 hr after infection measured on day 4 post infection relative to control; format: functional; how it was run: as §1
[21] = tested on: Plasmodium berghei; experiment: Antimalarial activity against Plasmodium berghei infected in Swiss Webster mouse assessed as mouse survival rate at 33 mg/kg administered once daily via oral gavage for 4 consecutive days beginning 1 hr after infection measured on day 5 post infection relative to control; format: functional; how it was run: as §2
[22] = tested on: Plasmodium berghei; experiment: Antimalarial activity against Plasmodium berghei infected in Swiss Webster mouse assessed as mouse survival rate at 33 mg/kg administered once daily via oral gavage for 4 consecutive days beginning 1 hr after infection measured on day 8 post infection relative to control; format: functional; how it was run: as §2
[23] = tested on: Plasmodium berghei; experiment: Antimalarial activity against Plasmodium berghei infected in Swiss Webster mouse assessed as mouse survival rate at 3 mg/kg administered once daily via oral gavage for 4 consecutive days beginning 1 hr after infection measured on day 6 post infection relative to control; format: functional; how it was run: as §2
[24] = tested on: Plasmodium berghei; experiment: Antimalarial activity against Plasmodium berghei infected in Swiss Webster mouse assessed as mouse survival rate at 11 mg/kg administered once daily via oral gavage for 4 consecutive days beginning 1 hr after infection measured on day 4 post infection relative to control; format: functional; how it was run: as §2
[25] = tested on: Plasmodium berghei; experiment: Antimalarial activity against Plasmodium berghei infected in Swiss Webster mouse assessed as mouse survival rate at 33 mg/kg administered once daily via oral gavage for 4 consecutive days beginning 1 hr after infection measured on day 4 post infection relative to control; format: functional; how it was run: as §2
[26] = tested on: Plasmodium berghei; experiment: Antimalarial activity against Plasmodium berghei infected in Swiss Webster mouse assessed as mouse survival rate at 100 mg/kg administered once daily via oral gavage for 4 consecutive days beginning 1 hr after infection measured on day 6 post infection relative to control; format: functional; how it was run: as §1
[27] = tested on: Plasmodium falciparum; experiment: Antimalarial activity against chloroquine-resistant Plasmodium falciparum W2 infected in human erythrocytes after 48 hrs by YOYO-1 dye based flow cytometric analysis; format: functional, cell-based; conditions: W2, 48 h
How it was run: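 P. falciparum W2 cultures were exposed to the compound for 48 h, with artemisinin and chloroquine as reference controls. IC50 was taken from two independent replicates.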

[28] = tested on: Plasmodium berghei; experiment: Antimalarial activity against Plasmodium berghei infected in Swiss Webster mouse assessed as mouse survival rate at 11 mg/kg administered once daily via oral gavage for 4 consecutive days beginning 1 hr after infection measured on day 7 post infection relative to control; format: functional; how it was run: as §2
[29] = tested on: Plasmodium berghei; experiment: Antimalarial activity against Plasmodium berghei infected in Swiss Webster mouse assessed as mouse survival rate at 100 mg/kg administered once daily via oral gavage for 4 consecutive days beginning 1 hr after infection measured on day 11 post infection relative to control; format: functional; how it was run: as §1
[30] = tested on: Plasmodium berghei; experiment: Antimalarial activity against Plasmodium berghei infected in Swiss Webster mouse assessed as mouse survival rate at 33 mg/kg administered once daily via oral gavage for 4 consecutive days beginning 1 hr after infection measured on day 6 post infection relative to control; format: functional; how it was run: as §2
[31] = tested on: Plasmodium berghei; experiment: Antimalarial activity against Plasmodium berghei infected in Swiss Webster mouse assessed as mouse survival rate at 100 mg/kg administered once daily via oral gavage for 4 consecutive days beginning 1 hr after infection measured on day 5 post infection relative to control; format: functional; how it was run: as §1
[32] = tested on: Plasmodium berghei; experiment: Antimalarial activity against Plasmodium berghei infected in Swiss Webster mouse assessed as mouse survival rate at 11 mg/kg administered once daily via oral gavage for 4 consecutive days beginning 1 hr after infection measured on day 5 post infection relative to control; format: functional; how it was run: as §2

`Cc1c(Oc2cnc(C(=O)N[C@@H](CO)C(C)C)cn2)ccc2c1B(O)OC2` showed a survival at 100 mg/kg [1] of 100%, a survival at 3 mg/kg [2] of 0% and a survival at 100 mg/kg [3] of 40%. It also gave a survival at 100 mg/kg [4] of 40%, a survival at 100 mg/kg [5] of 100% and a survival at 100 mg/kg [6] of 40%. For the same molecule, the survival at 1 mg/kg [7] was 0%, the survival at 100 mg/kg [8] was 100% and the survival at 1 mg/kg [9] was 100%. For the same molecule, the survival at 33 mg/kg [10] was 80%, the survival at 100 mg/kg [11] was 40% and the survival at 100 mg/kg [12] was 100%. The survival at 11 mg/kg [13] was 100%, the survival at 3 mg/kg [14] was 100% and the survival at 3 mg/kg [15] was 100%. The ED90 [16] was 26.7 mg/kg, the IC50 [17] was 466 nM and the survival at 33 mg/kg [18] was 0%. The survival at 1 mg/kg [19] was 100%, the survival at 1 mg/kg [20] was 100% and the survival at 33 mg/kg [21] was 100%. The survival at 33 mg/kg [22] was 80%, the survival at 3 mg/kg [23] was 100% and the survival at 11 mg/kg [24] was 100%. For the same molecule, the survival at 33 mg/kg [25] was 100%, the survival at 100 mg/kg [26] was 100% and the IC50 [27] was 149 nM. The survival at 11 mg/kg [28] was 0%, the survival at 100 mg/kg [29] was 40% and the survival at 33 mg/kg [30] was 100%. It also gave a survival at 100 mg/kg [31] of 100% and a survival at 11 mg/kg [32] of 100%.
`COC[C@H](CO)NC(=O)c1cnc(Oc2ccc3c(c2C)B(O)OC3)cn1` showed an IC50 [17] of 796 nM and an IC50 [27] of 455 nM.

— ChEMBL document CHEMBL4038305, “Benzoxaborole Antimalarial Agents. Part 5. Lead Optimization of Novel Amide Pyrazinyloxy Benzoxaboroles and Identification of a Preclinical Candidate” (J Med Chem, 2017)
